Source: PubChem BioAssay
Hits are enriched below; roughly 4.3% of the tested compounds scored in any of these assays.
OX1R antag-1 = OX1R (HCRTR1) antagonists, primary screen, fluorescence, CHO/OX1R cells, Fluo-8 calcium, orexin A | Orexin/Hypocretin receptor type 1 (Homo sapiens), O43613 | Fluo-8 calcium fluorescence | inhibition, % at 5 µM | 330,000 tested, 0.43% active | AID 434989, 2010;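 active = inhibition above its plate's threshold, mean inhibition of all tested compounds on the plate plus 3 SD, cut at about 37% in these data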
TAAR1 antag = human TAAR1 antagonists, primary screen, Fluo-8 calcium fluorescence, CHO RD-HGA16 cells | Trace amine-associated receptor 1 (Homo sapiens), Q96RJ0 | antagonist | inhibition, % at 3 µM | 360,000 tested, 1.5% active;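 active = inhibition above a per-plate cutoff, the mean inhibition of test compounds on that plate plus 3 SD, cut at about 49% in these data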
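Test system: RD-HGA16 CHO cells with stable hTAAR1 and Gα16 / Probe or stimulus: EC80 β-phenethylamine stimulus / Times: seeding 17-24 h prior, 75-min 37 °C, 30-min RT dye loading / Detection: Fluo-8 calcium-sensitive fluorescence / Read-out basis: % inhibition scaled between DMSO and EC80 PEA controls / Repeats: singlicate, one well per test compound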
TAAR1 ag = human TAAR1 agonists, primary screen, Fluo-8 calcium fluorescence, CHO RD-HGA16 cells | vehicle wells 0%, saturating PEA agonist 100% | activation, % at 3 µM | 360,000 tested, 0.99% active;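 active = activation above the mean activation of all test compounds in the run plus 3 SD, cut at about 38% in these data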
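Test system: RD-HGA16 (CHO) cells co-expressing Gα16 and hTAAR1 | Doses: Single dose, 3 µM | Schedule: 17-24 h seeding, 75 min 37 °C dye, 30 min RT | Evaluation: % activation from peak over basal fluorescence ratio, DMSO-to-PEA scaled | Technique: Kinetic Fluo-8 calcium fluorescence | Benchmarks: Low control DMSO, high control PEA (EC100)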
GalR3 antag = GalR3 antagonists in HEK293 cells, primary screen, cell-based, fluorescence readout | HEK293 GalR3-CNG cAMP membrane potential fluorescence; galR3 body fused to GalR1 C-terminus | AID 651719, 2012 | inhibition, % at 3 µM | Galanin receptor type 3 (Homo sapiens), O60755 | 360,000 tested, 0.44% active;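 active = inhibition above the screen-wide average plus 3 SD, cut at about 13% in these data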;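 note: forskolin and galanin both at EC90 stimulate the cells; cAMP rise reported by CNG channel membrane potential dye signal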
Target sequence (O60755 1-299 limits assumed): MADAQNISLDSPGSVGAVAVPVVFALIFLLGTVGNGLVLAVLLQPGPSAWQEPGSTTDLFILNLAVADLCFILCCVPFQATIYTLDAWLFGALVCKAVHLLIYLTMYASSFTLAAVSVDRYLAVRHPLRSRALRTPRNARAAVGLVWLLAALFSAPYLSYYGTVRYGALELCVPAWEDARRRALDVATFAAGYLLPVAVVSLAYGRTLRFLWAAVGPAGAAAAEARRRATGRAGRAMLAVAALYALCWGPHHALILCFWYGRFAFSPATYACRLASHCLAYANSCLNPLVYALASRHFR
CHO parental Ca = ATP-evoked calcium signal inhibitors, parental CHO, primary screen, counter-screen for OX1R antagonist project, cell-based, fluorescence, Fluo-8 calcium dye | parental CHO-K1, ATP-induced calcium, Fluo-8 fluorescence | inhibition, % at 5.6 µM | 330,000 tested, 0.63% active | AID 463079, 2010;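 active = inhibition above that plate's mean sample inhibition plus 3 SD, cut at about 26% in these data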
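Test system: parental CHO cells; detection: calcium-sensitive Fluo-8 fluorescence; evaluation: percent inhibition of calcium signal; also added: ATP as calcium-mobilizing challenge; repeats: one well per compound; control set: ATP-challenged DMSO wells low, unchallenged DMSO wells high; compound: single nominal dose of 5.6 µM per compound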
OX1R antag-2 = antagonists of human orexin 1 receptor (OX1R). 330,000 tested, 1.8% active. AID 485270, 2010. OX1R-expressing cells, FRET antagonist read-out. inhibition, % at 6.6 µM. Orexin/Hypocretin receptor type 1 (Homo sapiens), O43613; in the data active = inhibition mostly above about 38%, no sharp cut-off; inactive = mostly below about 40%
TAAR1 nonsel count = nonselective antagonists in TAAR1 counter-screen cells, counter-screen for hTAAR1 antagonist project, cell-based, fluorescence, calcium; shares compounds with TAAR1 antag; 2,400 tested, 77% active; inhibition, % at 3 µM; AID 651780, 2012; counterscreen cell line, antagonist mode; in the data active = inhibition above about 22%;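 note: CHO-Ga16 host cells stimulated with ATP at an EC80 level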
TAAR1 ant conf = human TAAR1 antagonists, retest of hits, confirmation, cell-based, fluorescence; shares compounds with TAAR1 antag; TAAR1-expressing cells, fluorescence antagonist read-out; inhibition, % at 3 µM; 2,400 tested, 40% active; AID 651785, 2012; in the data active = inhibition above about 49%;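 note: CHO-Ga16 host cells challenged with agonist PEA near its EC80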
Ga16 ag counter = calcium activation in Ga16-expressing cells, counter-screen for TAAR1 antagonist project, cell-based, fluorescence; AID 651953, 2012; activation, % at 3 µM; agonist counterscreen; shares compounds with TAAR1 antag; 2,400 tested, 18% active; in the data active = activation above about 12%
TAAR1 ag counter = TAAR1 activation by candidate antagonists – cell-based, fluorescence, counter-screen for TAAR1 antagonist project; shares compounds with TAAR1 antag; hTAAR1 cell line, agonist mode; activation, % at 3 µM; 2,400 tested, 2% active; AID 651955, 2012; in the data active = activation above about 37%;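 note: CHO cells stably expressing TAAR1 with calcium dye readout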
Large screens that a line does not name were inactive (follow-up assays come after a bar, where shown).

N#Cc1ccc2nc(-c3ccc(CN4CCC(c5nc6ccccc6[nH]5)CC4)cc3)c(-c3ccccc3)nc2c1	TAAR1 antag 66 (no result: OX1R antag-1, CHO parental Ca, OX1R antag-2) | TAAR1 nonsel count 38 | TAAR1 ant conf inactive | Ga16 ag counter inactive | TAAR1 ag counter inactive
Cc1ccc2nc(-c3ccc(CN4CCC(c5nc6ccccc6[nH]5)CC4)cc3)c(-c3ccccc3)nc2c1	TAAR1 antag 73 (no result: OX1R antag-1, CHO parental Ca, OX1R antag-2) | TAAR1 nonsel count 46 | TAAR1 ant conf 60 | Ga16 ag counter 15 | TAAR1 ag counter inactive
COc1cc(C(C)=O)ccc1OCC(=O)Nc1ccccc1N1CCCCC1	TAAR1 antag 55 | TAAR1 nonsel count inactive | TAAR1 ant conf inactive | Ga16 ag counter inactive | TAAR1 ag counter inactive
CC(=O)c1ccc(NC(=O)c2ccc(S(=O)(=O)c3ccccc3)cc2)cc1	TAAR1 antag 69.4 | TAAR1 nonsel count 38.7 | TAAR1 ant conf 61.1 | Ga16 ag counter 12.4 | TAAR1 ag counter inactive
Cc1ccc(S(=O)(=O)N2[C@@H](Cc3ccccc3)CO[C@H]2CC(=O)c2ccc(F)cc2)cc1	none (no result: OX1R antag-1, CHO parental Ca, OX1R antag-2)
O=C(NCc1cc([N+](=O)[O-])ccc1O)c1cc(-c2ccncc2)nc2ccccc12	TAAR1 antag 66.6 | TAAR1 nonsel count 31.6 | TAAR1 ant conf 56.4 | Ga16 ag counter inactive | TAAR1 ag counter inactive
COc1ccc(-c2c(-c3ccccc3OC)sc3ccccc23)cc1C=O	none
COc1ccc2nc(NC(=O)C3CCN(S(=O)(=O)c4cccc5nsnc45)CC3)sc2c1	TAAR1 antag 61.3 | TAAR1 nonsel count 34.0 | TAAR1 ant conf 55.6 | Ga16 ag counter inactive | TAAR1 ag counter inactive
O=C(COC(=O)CNC(=O)c1ccc(Cl)cc1Cl)Nc1cccc(S(=O)(=O)N2CCCC2)c1	none
C#CCN(C[C@H]1[C@H](OC(=O)NC2CCCC2)[C@H](OC(=O)NC2CCCC2)C[C@@H](C(=O)OC)[C@H]1C(=O)OC)S(=O)(=O)c1ccc(C)cc1	none (no result: OX1R antag-1, CHO parental Ca, OX1R antag-2)
CSc1ccc(CCNC(=O)c2cc(-c3ccccc3)c(N3CCOCC3)s2)cc1	none
COc1cc2c(cc1OC)-c1nnc(-c3cccs3)n1C(C)(C)C2	TAAR1 antag 50 | TAAR1 nonsel count inactive | TAAR1 ant conf inactive | Ga16 ag counter inactive | TAAR1 ag counter inactive
CN(C)c1ccc(C(C(=O)NCc2ccccc2)N(Cc2ccco2)C(=O)c2snc(C(N)=O)c2N)cc1 (configuration not stated)	TAAR1 antag 71 | TAAR1 nonsel count 27 | TAAR1 ant conf 58 | Ga16 ag counter inactive | TAAR1 ag counter inactive
O=C(OCC(=O)N(CCc1ccccc1)Cc1ccccc1)c1ccccc1NCCO	TAAR1 antag 62 | TAAR1 nonsel count 29 | TAAR1 ant conf inactive | Ga16 ag counter inactive | TAAR1 ag counter inactive
CCCc1cc(=O)oc2cc(OCC(=O)NCCc3c[nH]c4ccc(OC)cc34)ccc12	TAAR1 antag 59.9 | TAAR1 nonsel count 29.9 | TAAR1 ant conf inactive | Ga16 ag counter inactive | TAAR1 ag counter inactive
O=C(c1cnn2c(C(F)(F)F)cc(-c3cccs3)nc12)N1CCN(Cc2ccccc2)CC1	TAAR1 antag 59.3 | TAAR1 nonsel count inactive | TAAR1 ant conf inactive | Ga16 ag counter inactive | TAAR1 ag counter inactive
